This note sets out measurements from ChEMBL document CHEMBL2390925, “Further studies on 2-arylacetamide pyridazin-3(2H)-ones: design, synthesis and evaluation of 4,6-disubstituted analogs as formyl peptide receptors (FPRs) agonists” (Eur J Med Chem, 2013).

What is called EC50 is the concentration needed to bring the measured effect to its halfway point.

The target in data set [1] is T1, fMet-Leu-Phe receptor (Homo sapiens) (UniProt P21462).
T1 sequence (whole entry): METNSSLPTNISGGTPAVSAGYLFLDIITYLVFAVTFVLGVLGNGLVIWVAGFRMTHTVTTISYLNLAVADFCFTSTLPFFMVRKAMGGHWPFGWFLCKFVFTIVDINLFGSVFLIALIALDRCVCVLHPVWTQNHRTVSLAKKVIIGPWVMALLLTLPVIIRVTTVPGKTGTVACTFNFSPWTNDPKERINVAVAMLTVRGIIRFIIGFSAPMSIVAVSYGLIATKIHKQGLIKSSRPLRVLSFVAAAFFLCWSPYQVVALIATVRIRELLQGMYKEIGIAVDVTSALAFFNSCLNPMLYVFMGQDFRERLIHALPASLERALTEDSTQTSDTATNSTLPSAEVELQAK
Kind of data set: Agonist activity at FPR1 (unknown origin) transfected in human HL60 cells assessed as induction of Ca2+ mobilization relative to fMLF. The format is functional, cell-based. To be noted: HL-60. Summed up:
(§1)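 Same Fluo-4 Ca2+ flux in transfected HL-60 cells. The peak fluorescence change over baseline was normalized to 5 nM fMLF for FPR1 cells and to 5 nM WKYMVm for FPR2 and FPR3 cells, each taken as 100%. Efficacy was read from 5–6 point dose-response curves.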
(In general: A change in cytosolic calcium serves as a functional read-out for many receptors and channels.)

The target of data set [2] is T2, fMet-Leu-Phe receptor 1/2 (Homo sapiens, UniProt P21462+P25090).
T2 sequence (P21462 whole entry): T1 sequence (whole entry)
T2 sequence (P25090 whole entry): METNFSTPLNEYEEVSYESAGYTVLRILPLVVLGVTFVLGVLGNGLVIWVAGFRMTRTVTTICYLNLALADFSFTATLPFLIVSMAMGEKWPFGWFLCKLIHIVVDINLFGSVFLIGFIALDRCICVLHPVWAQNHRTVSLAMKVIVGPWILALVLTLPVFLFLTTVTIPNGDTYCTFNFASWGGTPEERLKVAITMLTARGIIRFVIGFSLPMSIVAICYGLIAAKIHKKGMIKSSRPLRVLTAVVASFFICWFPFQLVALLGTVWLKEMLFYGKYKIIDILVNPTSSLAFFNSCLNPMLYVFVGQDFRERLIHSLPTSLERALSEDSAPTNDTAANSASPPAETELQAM
As to the kind of experiment: Agonist activity at FPR1/FPR2 in human neutrophils assessed as induction of Ca2+ mobilization. The format is functional.

Data set [3] deals with HL-60. Kind of data set: Effect on Ca2+ mobilization in human wild type HL60 cells. The format is functional, cell-based. Summed up: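 Wild-type, non-transfected HL-60 cells, grown without G418, were run in the same Fluo-4 Ca2+ flux assay. Fluorescence was monitored every 5 s for 240 s at room temperature.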
The target in data set [4] is T3, N-formyl peptide receptor 3 (Homo sapiens, UniProt P25089).
T3 sequence (P25089 whole entry): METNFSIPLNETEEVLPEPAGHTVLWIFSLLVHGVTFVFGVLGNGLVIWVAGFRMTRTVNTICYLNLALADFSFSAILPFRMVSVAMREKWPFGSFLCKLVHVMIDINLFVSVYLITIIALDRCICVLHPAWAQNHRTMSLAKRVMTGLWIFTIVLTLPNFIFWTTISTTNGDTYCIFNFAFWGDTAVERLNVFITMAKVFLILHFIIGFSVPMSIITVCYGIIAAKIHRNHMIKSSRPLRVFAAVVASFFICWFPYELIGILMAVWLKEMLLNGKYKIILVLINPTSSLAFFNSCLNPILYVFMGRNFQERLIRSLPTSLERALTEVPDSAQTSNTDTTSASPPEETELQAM
As to the kind of experiment: Agonist activity at FPR3 (unknown origin) transfected in human HL60 cells assessed as induction of Ca2+ mobilization. In kind it is cell-based, HL-60.

In the next data set the target is T4, fMet-Leu-Phe receptor (Homo sapiens, UniProt P21462).
T4 sequence (P21462 whole entry): T1 sequence (whole entry)
Kind of data set: Agonist activity at FPR1 (unknown origin) transfected in human HL60 cells assessed as induction of Ca2+ mobilization. The format is functional, cell-based, HL-60.

For another data set, the system named is Neutrophil. Kind of data set: Induction of chemotaxis in human neutrophils assessed as cell migration after 60 mins by CellTitre-Glo luminescent assay. The format is functional, cell-based. As to conditions: 1 h. The gist of the method:
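Migration ran 60 min at 37 °C in 5% CO2. Migrated cells were counted by ATP luminescence against a neutrophil standard curve and expressed as % of spontaneous migration. EC50 comes from nonlinear regression of dose-response curves.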

The target in data set [5] is T5, N-formyl peptide receptor 2 (Homo sapiens) (UniProt P25090).
T5 sequence (whole entry): T2 sequence (P25090 whole entry)
Kind of data set: Agonist activity at FPR2 (unknown origin) transfected in human HL60 cells assessed as induction of Ca2+ mobilization relative to WKYMVm. The format is functional, cell-based. As to conditions: HL-60. The gist of the method:
as §1

In data set [6] the test system is HL-60. Kind of data set: Cytotoxicity against human wild type HL60 cells at 5 to 20 uM after 60 mins by CellTitre-Glo luminescent assay. The format is cell-based. To be noted: hl-60, 1 h. The gist of the method: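 Wild-type HL-60 cells at 3×10^4 cells/well were exposed to 5, 10 or 20 µM compound for 60 min at 37 °C in 5% CO2. Samples were equilibrated to room temperature for 30 min before the CellTiter-Glo luminescence read. Triplicate samples; the experiment was representative of two.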

In data set [7] the target is fMet-Leu-Phe receptor 1/2 (Homo sapiens) (UniProt P21462+P25090). As to the kind of experiment: Agonist activity at FPR1/FPR2 in human neutrophils assessed as induction of Ca2+ mobilization relative to fMLF. The format is functional. The gist of the method: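 Neutrophils from healthy donors were isolated by dextran sedimentation, Histopaque 1077 gradient and hypotonic red cell lysis. […] Peak response was normalized to 5 nM fMLF as 100%. EC50 comes from 5–6 point curves, mean of three experiments with different donors.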

Data set [8] deals with T6, N-formyl peptide receptor 2 (Homo sapiens, UniProt P25090).
T6 sequence (P25090 whole entry): T2 sequence (P25090 whole entry)
Kind of data set: Agonist activity at FPR2 (unknown origin) transfected in human HL60 cells assessed as induction of Ca2+ mobilization. The format is functional, cell-based, HL-60.

Consider `COc1ccc(Nc2c(C(C)=O)c(C)nn(CC(=O)Nc3ccc(Br)cc3)c2=O)cc1`, for which the Efficacy in [1] amounted to 75%; in data set [5], 90%; in data set [7], 110%. Besides, the EC50 in data set [2] was 3.9 µM; in the data set on HL-60 [3], greater than 50 µM; in [4], greater than 50 µM; on fMet-Leu-Phe receptor, 13.5 µM; in the data set on Neutrophil, 2.7 µM; in data set [8] it was 1.7 µM. In addition, in the data set on HL-60 [6], the Activity entry is “Non-toxic”.
